In ChEMBL document CHEMBL4715798, “Structure-Based Optimization of Multifunctional Agonists for Opioid and Neuropeptide FF Receptors with Potent Nontolerance Forming Analgesic Activities” (J Med Chem, 2016):
Active and inactive are the calls of the source. No cut-off for these calls is given here. Non-standard residues stand in square brackets, D forms with d. Residues, ends and D or L forms follow the SMILES beside them. NMeF = CN[C@@H](Cc1ccccc1)C(=O)O

Columns and labels:
Mu-type opioid receptor [1] = molecular target: T1, Mu-type opioid receptor (Homo sapiens, UniProt P35372); assay: Agonist activity at mu opioid receptor (unknown origin) expressed in HEK293-A cells assessed as reduction in forskolin-induced cAMP accumulation incubated for 30 mins by competition PKA binding assay; assay type: functional, cell-based; conditions: read-out: EC50
Outline: (§1)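 cAMP functional read-out in transfected cells. Log EC50 ± standard error was obtained by nonlinear regression of data from at least three independent experiments run in duplicate.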

Mus musculus [2] = assay: Antinociceptive activity in mouse at 50 pmol, […] pre-treated with 5 nmol, icv opioid receptor antagonist naloxone 10 mins prior to test compound dosing by radiant heat tail-flick test; assay type: functional, organism-based
Mus musculus [3] = assay: Antinociceptive activity in icv dosed mouse model of CFA-induced chronic inflammatory pain assessed as reduction in tactile hyperalgesia measured after 15 to 90 mins post dose; assay type: functional; conditions: time 15-90 min
[4] = Toxicity in mouse assessed as latency to fall off the rod at 30 mg/kg, ip measured after 10 to 30 mins by rotarod test; assay type: organism-based; conditions: in vivo, time 10-30 min
[5] = molecular target: T2, Delta-type opioid receptor (Homo sapiens, UniProt P41143); assay: Agonist activity at delta opioid receptor (unknown origin) expressed in HEK293-A cells assessed as reduction in forskolin-induced cAMP accumulation incubated for 30 mins by competition PKA binding assay; assay type: functional, cell-based; outline: as §1
Mus musculus [6] = assay: Antinociceptive activity in mouse at 50 pmol, […] pre-treated with 10 nmol, icv delta opioid receptor antagonist naltrindole 20 mins prior to test compound dosing by radiant heat tail-flick test; assay type: functional, organism-based
Mus musculus [7] = assay: Antinociceptive activity in icv dosed mouse assessed as inhibition of phase II flinching behaviors by formalin-induced nociceptive behavioral test; assay type: functional
[8] = molecular target: Kappa-type opioid receptor (Homo sapiens, UniProt P41145); assay: Agonist activity at kappa opioid receptor (unknown origin) expressed in HEK293-A cells assessed as reduction in forskolin-induced cAMP accumulation incubated for 30 mins by competition PKA binding assay; assay type: functional, cell-based; outline: as §1
Mus musculus [9] = assay: Antinociceptive activity in ip dosed mouse by radiant heat tail-flick test; assay type: functional
[10] = molecular target: T3, Neuropeptide FF receptor 2 (Homo sapiens, UniProt Q9Y5X5); assay: Agonist activity at NPFFR2 (unknown origin) expressed in HEK293-A cells assessed as reduction in forskolin-induced cAMP accumulation incubated for 30 mins by competition PKA binding assay; assay type: functional, cell-based; conditions: read-out: EC50; outline: as §1
[11] = Half life in mouse brain membrane homogenate at 10 uM by HPLC analysis; assay type: ADME, cell membranes
Mus musculus [12] = assay: Antinociceptive activity in mouse dosed repeated icv injections for 6 days by radiant heat tail-flick test; assay type: functional; conditions: time 6 day
Outline: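 Mice received the same icv dose once daily for 6 days in the radiant heat tail-flick test. Tolerance was judged by comparing the antinociceptive response on day 1 with day 6. Values are mean ± SEM.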

[13] = molecular target: T4, Neuropeptide FF receptor 1 (Homo sapiens, UniProt Q9GZQ6); assay: Agonist activity at NPFFR1 (unknown origin) expressed in HEK293-A cells assessed as reduction in forskolin-induced cAMP accumulation incubated for 30 mins by competition PKA binding assay relative to Tyr-D-Ala-Gly-Phe-Gln-Pro-Gln-Arg-Phe-NH2; assay type: functional, cell-based; conditions: filed as agonist; outline: as §1
Mu-type opioid receptor [14] = molecular target: T1, Mu-type opioid receptor; assay: Agonist activity at mu opioid receptor (unknown origin) expressed in HEK293-A cells assessed as reduction in forskolin-induced cAMP accumulation incubated for 30 mins by competition PKA binding assay relative to Tyr-D-Ala-Gly-Phe-Gln-Pro-Gln-Arg-Phe-NH2; assay type: functional, cell-based; conditions: filed as agonist; outline: as §1
Mus musculus [15] = assay: Antinociceptive activity in mouse assessed as time for peak antinociceptive effect dosed repeated icv injections for 6 days by radiant heat tail-flick test; assay type: functional; conditions: time 6 day
Mus musculus [16] = assay: Antinociceptive activity in mouse at 50 pmol, […] pre-treated with 10 nmol, icv mu opioid receptor antagonist beta-funaltrexamine 4 hrs prior to test compound dosing by radiant heat tail-flick test; assay type: functional, organism-based
[17] = molecular target: T3, Neuropeptide FF receptor 2; assay: Agonist activity at NPFFR2 (unknown origin) expressed in HEK293-A cells assessed as reduction in forskolin-induced cAMP accumulation incubated for 30 mins by competition PKA binding assay relative to Tyr-D-Ala-Gly-Phe-Gln-Pro-Gln-Arg-Phe-NH2; assay type: functional, cell-based; conditions: filed as agonist; outline: as §1
Mus musculus [18] = assay: Antinociceptive activity in mouse at 50 pmol, […] pre-treated with 10 nmol, icv nonselective NPFF receptor antagonist RF9 by radiant heat tail-flick test; assay type: functional, organism-based
Mus musculus [19] = assay: Antinociceptive activity in mouse at 50 pmol, […] pre-treated with 10 nmol, icv kappa opioid receptor antagonist nor-binaltorphimine 30 mins prior to test compound dosing by radiant heat tail-flick test; assay type: functional, organism-based
[20] = molecular target: T2, Delta-type opioid receptor; assay: Agonist activity at delta opioid receptor (unknown origin) expressed in HEK293-A cells assessed as reduction in forskolin-induced cAMP accumulation incubated for 30 mins by competition PKA binding assay relative to Tyr-D-Ala-Gly-Phe-Gln-Pro-Gln-Arg-Phe-NH2; assay type: functional, cell-based; conditions: filed as agonist; outline: as §1
Mus musculus [21] = assay: Antinociceptive activity in mouse model of CFA-induced chronic inflammatory pain assessed as reduction in tactile hyperalgesia at 30 pmol, icv dosed once daily for 6 days; assay type: functional, organism-based; conditions: time 6.0 day
[22] = Toxicity in mouse assessed as latency to fall off the rod at 200 pmol, icv measured after 10 to 30 mins by rotarod test; conditions: in vivo, icv_or_intrathecal, time 10-30 min
Mus musculus [23] = assay: Antinociceptive activity in mouse assessed as development of tolerance dosed repeated icv injections for 6 days by radiant heat tail-flick test; assay type: functional, organism-based; conditions: time 6.0 day
Outline: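 Tail-flick test in mice. Peptide was given icv once daily for 6 days at a fixed dose. Antinociceptive responses to the same dose on day 1 and day 6 were compared to judge tolerance. Values are mean ± SEM.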

Mus musculus [24] = assay: Antinociceptive activity in mouse assessed as time duration of antinociceptive effect dosed repeated icv injections for 6 days by radiant heat tail-flick test; assay type: functional; conditions: time 6 day
[25] = molecular target: T4, Neuropeptide FF receptor 1; assay: Agonist activity at NPFFR1 (unknown origin) expressed in HEK293-A cells assessed as reduction in forskolin-induced cAMP accumulation incubated for 30 mins by competition PKA binding assay; assay type: functional, cell-based; conditions: read-out: EC50; outline: as §1
Mus musculus [26] = assay: Antinociceptive activity in icv dosed mouse assessed as inhibition of phase I flinching behaviors by formalin-induced nociceptive behavioral test; assay type: functional

C[C@@H](NC(=O)[C@@H](N)Cc1ccc(O)cc1)C(=O)NCC(=O)N(C)[C@@H](Cc1ccccc1)C(=O)NCC(=O)N1CCC[C@H]1C(=O)N[C@@H](CCC(N)=O)C(=O)N[C@@H](CCCNC(=N)N)C(=O)N[C@@H](Cc1ccccc1)C(N)=O (H-Y[dA]G[NMeF]GPQRF-NH2)
EC50 (Mu-type opioid receptor [1]): 0.0386 µM
Activity (Mus musculus [2]): inactive
Activity (Mus musculus [3]): Dose-dependent effect
ED50 (Mus musculus [3]): 3.92 pmol
Activity [4]: Non-Toxic
EC50 [5]: 0.575 µM
Activity (Mus musculus [6]): inactive
Activity (Mus musculus [7]): Dose-dependent effect
ED50 (Mus musculus [7]): 103.4 pmol
EC50 [8]: 1.49 µM
Activity (Mus musculus [9]): Dose-dependent effect
ED50 (Mus musculus [9]): 26.6 mg/kg
EC50 [10]: 0.311 µM
half-life at 10 µM [11]: 1.44 h
ED50 (Mus musculus [12]): 0.0163 nmol
Emax [13]: 69.8%
Emax (Mu-type opioid receptor [14]): 81.6%
Time (Mus musculus [15]): 20 min
Activity (Mus musculus [16]): Active
Emax [17]: 73.3%
Activity (Mus musculus [18]): Active
Activity (Mus musculus [19]): Active
Emax [20]: 85.4%
Activity (Mus musculus [21]): Active
Activity [22]: Non-Toxic
Activity (Mus musculus [23]): Active
Time (Mus musculus [24]): >60 min
EC50 [25]: 0.973 µM
Activity (Mus musculus [26]): Dose-dependent effect
ED50 (Mus musculus [26]): 18.8 pmol
